Target: T1, Adenosine receptor A1 (Rattus norvegicus, UniProt P25099)
T1 sequence (P25099 whole entry): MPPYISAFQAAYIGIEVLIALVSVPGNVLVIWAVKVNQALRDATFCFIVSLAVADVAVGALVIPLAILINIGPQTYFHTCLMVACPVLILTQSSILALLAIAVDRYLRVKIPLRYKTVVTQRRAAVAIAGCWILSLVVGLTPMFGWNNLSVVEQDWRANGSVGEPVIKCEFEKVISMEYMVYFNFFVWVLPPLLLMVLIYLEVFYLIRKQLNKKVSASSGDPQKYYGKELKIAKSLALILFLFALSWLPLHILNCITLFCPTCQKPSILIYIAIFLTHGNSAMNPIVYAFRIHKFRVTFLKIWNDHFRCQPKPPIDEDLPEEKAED
Assay: GTP-induced shift at rat Adenosine A1 receptor (A1AR)
Summary of the method: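 GTP shift taken from these two Ki values. Done only for compounds giving >50% radioligand displacement at 10⁻⁶ M. At least three independent experiments in duplicate.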

| GTP shift | SMILES |
| --- | --- |
| 0.7 | O=C(N[C@@H]1[C@@H](O)[C@H](n2cnc3c(NC4CCCC4)ncnc32)O[C@@H]1CO)c1ccc(F)c(Cl)c1 [3-Chloro-N-[5-(6-cyclopentylamino-purin-9-yl)-4-hydroxy-2-hydroxymethyl-tetrahydro-furan-3-yl]-4-fluoro-benzamide] |
| 0.73 | Cc1ccc(C(=O)N[C@@H]2[C@@H](O)[C@H](n3cnc4c(NC5CCCC5)ncnc43)O[C@@H]2CO)cc1C [N-[5-(6-Cyclopentylamino-purin-9-yl)-4-hydroxy-2-hydroxymethyl-tetrahydro-furan-3-yl]-3,4-dimethyl-benzamide] |
| 0.69 | O=C(CCCc1cccs1)N[C@@H]1[C@@H](O)[C@H](n2cnc3c(NC4CCCC4)ncnc32)O[C@@H]1CO [N-[5-(6-Cyclopentylamino-purin-9-yl)-4-hydroxy-2-hydroxymethyl-tetrahydro-furan-3-yl]-4-thiophen-2-yl-butyramide] |

More lines, now with the values behind:

| SMILES | GTP shift |
| --- | --- |
| C[C@H]1O[C@@H](n2cnc3c(NC4CCCC4)ncnc32)[C@H](O)[C@H]1NC(=O)C1(c2ccccc2)CCCCC1 [1-Phenyl-cyclohexanecarboxylic acid [5-(6-cyclopentylamino-purin-9-yl)-4-hydroxy-2-methyl-tetrahydro-furan-3-yl]-amide] | 0.74 |
| C[C@H]1O[C@@H](n2cnc3c(NC4CCCC4)ncnc32)[C@H](O)[C@H]1O [2-(6-Cyclopentylamino-purin-9-yl)-5-methyl-tetrahydro-furan-3,4-diol] | 6.4 |
| C[C@H]1O[C@@H](n2cnc3c(NC4CCCC4)ncnc32)[C@H](O)[C@H]1NC(=O)C1CCCC[C@H]1C(=O)c1cccs1 (some centres undefined) [2-(Thiophene-2-carbonyl)-cyclohexanecarboxylic acid [5-(6-cyclopentylamino-purin-9-yl)-4-hydroxy-2-methyl-tetrahydro-furan-3-yl]-amide] | 0.72 |
| C[C@H]1O[C@@H](n2cnc3c(NC4CCCC4)ncnc32)[C@H](O)[C@H]1NC(=O)C1(c2ccccc2)CCCC1 [1-Phenyl-cyclopentanecarboxylic acid [5-(6-cyclopentylamino-purin-9-yl)-4-hydroxy-2-methyl-tetrahydro-furan-3-yl]-amide] | 0.84 |
| Cn1cnc2c(NC3CCCC3)ncnc21 | 0.94 |
| C[C@H]1O[C@@H](n2cnc3c(NC4CCCC4)ncnc32)[C@H](O)[C@H]1NC(=O)CCCc1cccs1 [N-[5-(6-Cyclopentylamino-purin-9-yl)-4-hydroxy-2-methyl-tetrahydro-furan-3-yl]-4-thiophen-2-yl-butyramide] | 0.7 |

— BindingDB's records for doi:10.1021/jm0110439 (Ghent University, 2002)
